Assay outcomes as filed in PubChem.
An excerpt weighted towards active compounds, which were near 3.8% of everything screened.
KCNK3 inh – human KCNK3 channel inhibitors, primary screen, CHO cells, FluxOR thallium flux, B-score; Potassium channel subfamily K member 3 (Homo sapiens), O14649; FluxOR fluorescence; stronger effect = lower value; B-score at 10 µM; 340,000 tested, 0.84% active;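 active = B-score under library mean minus 4 SD, starting fluorescence ratio at most library mean plus 5 SD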;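 also: more negative B-score means stronger inhibition of thallium flux through KCNK3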
KCNQ1 block – inhibitors of human KCNQ1 channel, primary screen, cell-based, thallium flux, high-throughput; 310,000 tested, 1.3% active; CHO-K1 KCNQ1, FluxOR thallium flux fluorescence; stronger effect = higher value; B-score at 10 µM; Potassium voltage-gated channel subfamily KQT member 1 (Homo sapiens), P51787;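 active = compounds whose thallium flux B-score, printed positive for inhibition, exceeds three library SD while starting fluorescence stays within three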;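 also: channel opened by potassium depolarization with thallium stimulus after 20 min compound exposure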
KCNK9 inh – KCNK9 potassium channel inhibitors, primary screen, HEK293 cells, thallium flux. AID 488922, 2010. B-score at 10 µM. 310,000 tested, 1.2% active. Potassium channel subfamily K member 9 (Homo sapiens), Q9NPC2. FluxOR thallium flux fluorescence; stronger effect = lower value;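 active = ratio B-score over 3 SD below the library mean, with starting fluorescence within 5 SD of its mean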;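 also: negative B-score means less thallium flux so channel inhibition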
hERG rescue – hERG rescue from dofetilide block, primary screen, cell-based, CHO-hERG, FluxOR thallium flux, dofetilide IC70. Voltage-gated inwardly rectifying potassium channel KCNH2 (Homo sapiens), Q12809. dofetilide IC70 present. activation (rescue from dofetilide block), less the hit threshold, % at 10 µM. 310,000 tested, 0.51% active;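 active = activation above the mean of controls blocked by dofetilide plus 5 SD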;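 also: thallium influx through hERG after potassium depolarization seen as dye fluorescence rise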
Kir21 block – inhibitors of mouse Kir2.1 inward-rectifier potassium channel; HEK293-Kir2.1, FluxOR thallium flux fluorescence; stronger effect = lower value; B-score at 10 µM; 310,000 tested, 0.85% active;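 active = fluorescence ratio B-score at or below minus 3 SD of library scores, with starting-brightness B-score within 2 SD, cut at about -4.2 in these data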;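 also: channel flux triggered by added potassium and thallium sulfate stimulus; B-score of peak minus minimum fluorescence over baseline after thallium stimulus; more negative B-score means stronger Kir2.1 block with less thallium influx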
KCNQ1 act – potentiators or activators of KCNQ1 channel, primary screen, cell-based, thallium flux, high-throughput; Potassium voltage-gated channel subfamily KQT member 1 (Homo sapiens), P51787; CHO-K1 KCNQ1, thallium flux FluxOR fluorescence; stronger effect = higher value; B-score at 10 µM; 310,000 tested, 0.35% active; AID 2648, 2010;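 active = fluorescence ratio B-score, a plate-corrected score, at least three library SD, with initial intensity B-score within 5 SD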
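Medium – assay buffer, equal DMSO in all wells · Material – CHO-K1 cell line with stable KCNQ1 potassium channel expression · Signal – kinetic FluxOR thallium fluorescence, 10-s 1-Hz baseline, 110-s post-stimulus read · Compound – single concentration per compound, DMSO matched to controls · Schedule – 37 °C overnight plating, 90-min dark dye load, 20-min compound pretreatment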
KCNQ1 inh valid – KCNQ1 potassium channel inhibitors, confirmation, cell-based, Tl flux, duplicate; shares compounds with KCNQ1 block; KCNQ1 cell line, FluxOR thallium flux fluorescence; inhibition, % at 10 µM; 1,600 tested, 93% active;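 active = primary screen active, with duplicate mean exceeding buffer control mean plus 3 SD of buffer wells, cut at about 28% in these data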;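 also: 0% = buffer control ratio and 100% = XE991 inhibitor control ratio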
CHO Tl flux – thallium flux effects in parental CHO cells, counter-screen for KCNQ1 inhibitor project, cell-based, Tl flux; 1,600 tested, 21% active; fluorescence ratio (Tl flux) at 10 µM; parental CHO-K1, FluxOR thallium flux fluorescence ratio; stronger effect = lower value; zero means no signal rise above baseline; shares compounds with KCNQ1 block;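 active = mean of duplicate thallium-flux fluorescence ratios in parental host cells more than 5 SD below the buffer control mean, cut at about 0.38 in these data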;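 also: ratio is peak minus minimum fluorescence divided by baseline fluorescence; actives read low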
KCNQ1 ephys val – KCNQ1 channel inhibitors, confirmation, orthogonal assay, cell-based, automated electrophysiology. shares compounds with KCNQ1 block. KCNQ1-CHO cells, automated patch clamp current. calls only at 10 µM. 490 tested, 20% active. AID 624120, 2012;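 active = KCNQ1 current drop exceeding 3 SD of negative control wells, seen in both duplicate runs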;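 also: steady state current during a 2 s step from -80 to +40 mV; negative values mean current inhibition and positive values mean potentiation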
KCNQ2 spec – KCNQ2 channel inhibition, selectivity assay for KCNQ1 inhibitor project, cell-based; 1,600 tested, 71% active; shares compounds with KCNQ1 block; KCNQ2 cells, FluxOR thallium flux fluorescence; AID 651746, 2012; inhibition, % at 10 µM;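 active = mean percent inhibition of the KCNQ2 thallium signal more than 5 SD above the buffer-only control wells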;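 also: KCNQ2 expressed in CHO cells; 0% = buffer control wells and 100% = XE-991 inhibitor control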
KCNQ1-KCNE1 inh – KCNQ1/KCNE1 channel inhibition, selectivity assay for KCNQ1 inhibitor project, CHO-K1 cells, thallium flux, FluxOR | AID 652147, 2013 | inhibition, % at 10 µM | 1,600 tested, 77% active | shares compounds with KCNQ1 block | FluxOR thallium flux fluorescence;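 active = mean percent inhibition of duplicate wells above the buffer-only control mean plus 3 SD of those controls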;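 also: 0% = buffer only wells and 100% = XE-991 inhibitor control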
Target sequence (P51787 whole entry, looked up): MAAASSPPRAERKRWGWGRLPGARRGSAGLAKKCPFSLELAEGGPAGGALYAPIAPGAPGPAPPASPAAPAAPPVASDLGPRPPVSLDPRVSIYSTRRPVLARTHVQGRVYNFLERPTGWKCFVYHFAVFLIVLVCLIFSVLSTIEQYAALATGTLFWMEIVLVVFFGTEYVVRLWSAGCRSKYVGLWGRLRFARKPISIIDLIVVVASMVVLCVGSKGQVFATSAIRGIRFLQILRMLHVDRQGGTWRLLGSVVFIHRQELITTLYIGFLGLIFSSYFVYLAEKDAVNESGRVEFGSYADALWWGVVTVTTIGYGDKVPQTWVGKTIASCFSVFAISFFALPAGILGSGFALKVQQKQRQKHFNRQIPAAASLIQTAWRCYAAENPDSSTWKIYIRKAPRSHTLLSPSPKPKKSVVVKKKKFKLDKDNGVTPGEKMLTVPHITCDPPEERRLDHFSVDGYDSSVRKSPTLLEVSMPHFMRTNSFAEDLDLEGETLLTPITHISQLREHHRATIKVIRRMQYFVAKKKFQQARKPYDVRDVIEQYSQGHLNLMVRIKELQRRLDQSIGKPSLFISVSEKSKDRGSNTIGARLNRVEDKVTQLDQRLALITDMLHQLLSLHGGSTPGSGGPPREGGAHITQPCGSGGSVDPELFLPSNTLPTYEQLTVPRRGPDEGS
KCNK9 block conf – KCNK9 potassium channel inhibitors, confirmation, HEK293 cells, thallium flux, duplicate | shares compounds with KCNK9 inh | FluxOR thallium flux fluorescence | inhibition, % at 10 µM | 4,900 tested, 43% active | AID 492992, 2010;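 active = thallium signal inhibited by more than 5 SD of the compound-free buffer control wells, on both duplicate plates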;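 also: 0% = assay buffer control wells without compound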
Kir21 sel – mouse Kir2.1 channel inhibition, confirmation, selectivity assay for KCNK9 modulator project, cell-based, HEK293, thallium flux. Kir2.1 cells, FluxOR thallium flux fluorescence. 4,900 tested, 4% active. inhibition, % at 10 µM. shares compounds with KCNK9 inh;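 active = thallium signal drop more than 5 SD beyond the mean of the no-compound control wells, seen in both duplicate plates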;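 also: signal is fluorescence rise after thallium addition divided by baseline fluorescence; plate controls were assay buffer only for no effect and full block by chlorpromazine control for full effect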
HEK293 Tl ctr – thallium flux in non-induced HEK293 cells, confirmation, counter-screen for KCNK9 inhibitor project, cell-based, second counter screen, non-induced KCNK9-HEK293. AID 492997, 2010. 4,900 tested, 40% active. shares compounds with KCNK9 inh. FluxOR thallium flux. inhibition, % at 10 µM;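 active = thallium signal drop beyond 5 SD of the untreated control mean, on both duplicate plates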;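 also: plate controls were buffer only IC0 wells for no effect and SID17386958 at its maximal inhibitory level for full effect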
KCNK3 confirm – retest of human KCNK3 channel inhibitors, confirmation, CHO cells, FluxOR thallium flux, triplicate. shares compounds with KCNK3 inh. 2,400 tested, 99% active. AID 651638, 2012. FluxOR fluorescence; 0% buffer, 100% carvedilol maximal block. ratio percent of control, % at 10 µM;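 active = ratio percent of control, averaged over triplicates, above buffer control mean plus 5 SD, cut at about 64% in these data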;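 also: ratio is the fluorescence rise from min to max over baseline after thallium stimulus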
KCNK3 uninduced – thallium flux inhibition in non-induced cells, primary screen, counter-screen for KCNK3 inhibitor project, cell-based, non-induced KCNK3 line, FluxOR thallium, triplicate; shares compounds with KCNK3 inh; non-induced KCNK3 parental cells; stronger effect = lower value; thallium flux ratio (lower = more inhibition) at 10 µM; 2,400 tested, 40% active; AID 651747, 2012;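 active = thallium flux ratio, averaged over three wells, more than 5 SD below the buffer control mean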;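 also: host cells are CHO cells without KCNK3 induction; ratio is peak minus trough fluorescence over baseline then normalized to buffer controls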
* = called active by the depositor; i = inactive; · = no result given; + = active, no number.

SMILES	KCNK3 inh	KCNQ1 block	KCNK9 inh	hERG rescue	Kir21 block	KCNQ1 act	KCNQ1 inh valid	CHO Tl flux	KCNQ1 ephys val	KCNQ2 spec	KCNQ1-KCNE1 inh	KCNK9 block conf	Kir21 sel	HEK293 Tl ctr	KCNK3 confirm	KCNK3 uninduced
CC(C)(C)NC(=O)NC(=O)COC(=O)c1cccc(NS(=O)(=O)c2ccc(F)c(F)c2)c1	i	i	i	-10.8	-0.75	i	·	·	·	·	·	·	·	·	·	·
Cc1ccccc1C(=O)Oc1cccc(Nc2ncnc3ccccc23)c1	-8.83*	11*	-7.17*	-32.1	-0.56	i	152.0*	0.289*	·	121.0%*	+	·	·	·	132.3*	0.149*
Cc1cc(OCC(=O)Nc2ccccc2N2CCCC2)ccc1C(C)C	-9*	9*	i	-12.9	-0.92	i	72.5*	0.511	·	82.3%*	99.5%*	·	·	·	111.7*	i
CCn1c(=NC(=O)C2COc3ccccc3O2)sc2c(OC)ccc(OC)c21 (stereo unspecified)	-10.1*	7*	-6.61*	-14.8	0.4	i	79.5*	0.385	·	81.7%*	125.5%*	·	·	·	112.0*	i
CC(=O)Nc1c(C)nn(-c2ccc(C)c(C)c2)c1C	i	i	i	-4.1	-0.77	i	·	·	·	·	·	·	·	·	·	·
